The entries come from a sample that favours hits as a whole.
HCT116 PTEN-null: growth suppression of PTEN-null HCT116, primary screen, cell-based, CellTiter-Glo; HCT116 PTEN-null viability, 60 h; active compounds read low; viability, % at 10 µM; 1.2% of 140,000 active; AID 827, 2007;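 active = viability at or below a set limit, 4 SD under the median of all tested compounds, cut at about 3.7% in these data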;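 note: PTEN knockout HCT116 line with beta catenin targeted HCT116 as companion control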
Lung fibro prol: antiproliferative effect on LL 47 fibroblasts – human, LL 47 cells, CellTiter-Glo luminescence, primary screen | LL 47 human lung fibroblast viability, ATP luminescence; active compounds read low | viability, % at 10 µM | 1.1% of 85,000 active;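 active = viability at or below 50% in the single dose screen; inactive = viability above 50%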;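 note: compound exposure lasted 72 h before the ATP readout; 100% = median luminescence of untreated cell-only wells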
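Times – overnight cell rest, 72 h compound treatment at 37 °C · Test system – human lung fibroblast line LL 47, low passage · Amount – 1,150 cells in each well · Controls – cell-only wells, no compound · Doses – 0.1% DMSO in all compound wells · Measured by – CellTiter-Glo luminescence · Buffer or medium – IMEM plus 15% FBS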
H69AR inhibit: proliferation blockers of H69AR lung cancer cells, primary screen, cell-based, human, 86K library; H69AR lung tumor viability, ATP luminescence, 72 h; active compounds read low; 6% of 85,000 active; AID 598, 2007; viability, % at 10 µM;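 active = viability at or below 40%; inactive = viability above 40%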;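 note: multidrug resistant small cell line overexpressing MRP-1 efflux transporter; 100% = mean luminescence of untreated control wells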
HUVEC inhibit: inhibitors of HUVEC proliferation, primary screen, cell-based, 384-well; CellTiter-Glo luminescence, 72 h; active compounds read low; viability, % at 10 µM (by protocol); 1.1% of 86,000 active;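 active = viability at or below 30%; inactive = viability above 30%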;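 note: 100% = median luminescence of DMSO-only cell control wells on each plate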
bCat KO growth: primary screen for growth suppressors in beta-catenin knockout HCT116 cells (colon tumor, human) | HCT116 beta-catenin knockout viability, CellTiter-Glo, 60 h; active compounds read low | viability, % at 10 µM | 1.5% of 140,000 active | AID 818, 2007;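 active = viability at or under a set limit, the compound median less 4 SD, cut at about 6% in these data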;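 note: 0% = Hyamine 1622 control at 20 µM and 100% = untreated cell control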
* marks the source's active call; other numbers are inactive results; . = no result given.

SMILES	HCT116 PTEN-null	Lung fibro prol	H69AR inhibit	HUVEC inhibit	bCat KO growth
O=C(COC(=O)CCCN1C(=O)c2cccc3cccc(c23)C1=O)Nc1cccc(C(F)(F)F)c1	104	.	.	.	92
COc1cccc2[nH]c3c(N4CCN(Cc5ccc6c(c5)OCO6)CC4)ncnc3c12	70	97	40*	61	71
O=C1CC(=O)N2N=C(c3ccc([N+](=O)[O-])cc3)SC2=N1	103	.	.	.	91
C=CCOC(=O)C1=C(C)NC(SCC(=O)Nc2nccs2)=C(C#N)C1c1cccs1 (configuration not stated)	59	95	28*	18*	71
CCOP(=O)(c1ccccc1)C(O)c1ccc(Br)cc1 (configuration not stated)	84	.	.	.	91
COCc1c(C(=O)OCc2nc(N)nc(Nc3ccccc3C)n2)oc2ccccc12	77	.	.	.	80
COc1ccc(-c2nnc(SCC#CCO)o2)cc1OC	111	97	31*	102	97
CCC(C)(C)n1nnnc1C(c1cc2cc(C)cc(C)c2[nH]c1=O)N1CCCC1 (configuration not stated)	79	.	.	.	83
CC1CCCCN1C(=O)CSc1nnc(-c2c[nH]c3ccccc23)o1 (configuration not stated)	100	101	22*	102	97
O=c1c2ccccc2sn1-c1cc(S(=O)(=O)N2CCOCC2)ccc1N1CCCC1	98	55	1.0*	73	87
Cc1ccc(S(=O)(=O)N2CCOCC2)cc1C(=O)Nc1nc2ccccc2[nH]1	100	.	.	.	94
COC(=O)C1=C(C)N(c2ccc(Cl)c(Cl)c2)C(=O)C1	3.6*	66	43	75	3.6*
CN1CCC2(CC1)N=C(c1ccc(F)cc1)C(=S)N2C(=O)c1ccc(C(C)(C)C)cc1	100	.	.	.	91
Nc1nc(OCC(F)(F)F)cc(Oc2ccccc2F)n1	102	.	36*	85	91
C=C(c1ccc(O)cc1)c1ccc(O)cc1	56	.	23*	86	67
CC1CCc2c(sc3nc(C4CC4)nc(SCC(=O)NCc4ccco4)c23)C1 (configuration not stated)	.	104	71	93	.
COc1ccc(C(C(=O)NC2CCCC2)N(C(=O)c2ccoc2C)c2ccc(C)cc2)cc1 (configuration not stated)	57	.	.	.	60
Cc1ccc(/C=N/N2C(=S)SC(C)(C)C2N(O)C(=O)Nc2ccc([N+](=O)[O-])cc2)cc1 (configuration not stated)	9	92	74	90	3.7*
Clc1ccccc1-c1ccc(CN2CCN(c3ccccc3)CC2)o1	59	98	93	112	49
Cc1cccc(OCC(=O)Nc2cccc(-c3nnc(-c4ccccc4)o3)c2)c1C	27	56	9.8*	50	71
NS(=O)(=O)c1ccc(Nc2nc(-c3ccc(O)cc3O)cs2)cc1	94	101	58	93	97
CC(C)OC(=O)/C(C#N)=C/c1c[nH]c2ccccc12	79	.	.	.	82
COc1cc(S(=O)(=O)NCC2CCCO2)ccc1Br (configuration not stated)	.	104	96	99	98
Cc1ccccc1CN1C(=O)C(O)(CC(=O)c2ccncc2)c2ccccc21 (configuration not stated)	15	103	19*	67	18
O=S(c1ccc2ccccc2c1)c1cnns1 (configuration not stated)	13	.	.	.	15
SMILES	HCT116 PTEN-null	Lung fibro prol	H69AR inhibit	HUVEC inhibit	bCat KO growth
Nc1cc(C(=O)O)c(Oc2ccc(Cl)cc2Cl)cc1C(=O)O	95	.	.	.	98
Cc1ccc(C(=O)Oc2cccnc2)cc1[N+](=O)[O-]	100	.	.	.	92
O=S(=O)(Nc1cccc2ncccc12)c1cccs1	1.5*	.	.	.	1.7*
O=c1c(Cl)cc(Cl)nn1-c1ccccc1	2.7*	.	.	.	4.1*
CCOC(=O)COc1ccc(S(=O)(=O)NCCC2=CCCCC2)cc1	85	93	92	4.4*	91
O=C(Nc1cccc(O)c1)c1cc(S(=O)(=O)N2CCCC2)ccc1Cl	82	102	87	108	86
CCCCN(CCCC)c1nc(OC)nc(-n2nnc(C(C)=O)c2C)n1	57	99	37*	80	63
CCCCCCCC#Cc1ccccc1/C=N/S(=O)c1ccc(C)cc1 (configuration not stated)	63	.	.	.	58
COc1cc(C(=O)NCc2ccc(-c3nc4ccccc4o3)cc2)cc(OC)c1OC	62	45*	64	38	69
COc1ccc(Oc2ccc3c(C(F)(F)F)cc(C(F)(F)F)nc3n2)cc1	78	.	.	.	94
CCOC(=O)c1ccc(N=c2sc(C(=O)OC)cc(=O)n2CCCN2CCOCC2)cc1	8	67	21*	58	6.0*
COC(=O)c1ccc(Oc2nc(Nc3ccc(C)c(C)c3)nc(N(C)C)n2)cc1	64	89	71	95	68
COc1cc(/C=C/C(=O)c2cccc([N+](=O)[O-])c2)cc(OC)c1OC	1.4*	.	.	.	2.1*
CCCc1nc2ccccc2c(=O)n1/N=C/c1c(C)[nH]n(-c2ccc(C)cc2)c1=O	50	88	27*	64	39
COc1cccc(/C=N/Nc2ncnc(Cl)c2N)c1O	3.1*	.	.	.	6
CCS(=O)(=O)CCSc1nc2ccccc2s1	103	98	93	87	99
O=[N+]([O-])c1ccc(COc2cccc(CNc3ccc(Br)cc3)c2)cc1	70	.	.	.	67
Cc1cc(C)nc(NC(=O)c2c(-c3ccccc3Cl)noc2C)c1	78	.	.	.	93
CCCCn1c(SCc2nc3ccccc3s2)nc2cc(S(N)(=O)=O)ccc21	46	93	16*	78	54
C=CCNc1nc(N)c(C(=O)c2ccc3c(c2)OCO3)s1	68	95	29*	102	78
COc1cccc(NC(=O)Cc2nnc(SCC(=O)c3ccccc3)n2C)c1	72	87	32*	80	66
CCCC[n+]1ccn(C2=C([O-])c3ccccc3C(=O)/C2=N\S(=O)(=O)c2ccccc2)c1	1.6*	50	8.6*	5.1*	2.1*
COC(=O)c1ccccc1NC(=O)c1cc(-c2cccc(OC)c2)on1	.	106	78	96	.
Cc1ccc2nc(NC(=O)CN(C)S(=O)(=O)c3cccc4nsnc34)sc2c1	31	25*	12*	29*	41
COc1ccc(/C=N/n2cnc3c([nH]c4ccc(Br)cc43)c2=O)cc1CN1CCOCC1	83	8.7*	3.7*	23*	67
Cc1ccc(-c2nc(NCc3ccco3)c3ccccc3n2)cc1	74	.	.	.	74
Cc1sc2nc(SCC(=O)NCc3ccco3)n(C)c(=O)c2c1C	112	100	90	84	99
